Consider 17 compounds from ChEMBL document CHEMBL1759940, “Synthesis and anticonvulsant activity of 8-alkoxy-5,6-dihydro-4H-[1,2,4]triazolo[4,3-a][1]benzazepin-1-one derivatives” (Eur J Med Chem, 2011).

For series [1], the system named is Mus musculus. Description: Anticonvulsant activity in Swiss mouse assessed as protection against maximal electroshock-induced seizures at 100 mg/kg, ip administered 30 mins before electroshock challenge measured after 30 mins. The format is functional, organism-based. Also on record: dose 100 mg/kg. The method, boiled down:
(§1)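 Swiss mice (18-22 g) given the test compound i.p. in DMSO at 30, 100 or 300 mg/kg for phase I screening. Maximal electroshock was applied 30 min after dosing, and protection against the MES-induced seizure was scored.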

Series [2] deals with Mus musculus. Description: Anticonvulsant activity in Swiss mouse assessed as protection against subcutaneous pentylenetetrazol-induced seizures at 100 mg/kg, ip after 30 mins. The format is functional, organism-based. Also on record: dose 100 mg/kg. Summed up:
(§2)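 Swiss mice (18-22 g) were dosed i.p. in DMSO at 30, 100 or 300 mg/kg. Pentylenetetrazol (85 mg/kg) was then injected s.c. Protection meant no clonic spasms lasting at least 5 s over a 30 min period after test compound administration.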

The subject of series [3] is Mus musculus. Briefly: Anticonvulsant activity in ip dosed Swiss mouse assessed as protection against maximal electroshock-induced seizures administered 30 mins before electroshock challenge measured after 30 mins. The format is functional. Summed up: (§3)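 Phase II quantification in Swiss mice (18-22 g), with compounds dissolved in DMSO and given i.p. Groups of 10 mice received a range of doses until at least three points fell within 10-90% protection against MES-induced seizures. ED50 and 95% confidence intervals were derived by the trimmed Spearman-Karber method.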

Series [4] is described as follows: Neurotoxicity against Swiss mouse after 4 hrs by rotarod ataxia test. The format is toxicity, organism-based. The note with it: in vivo. Summed up: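 Neurologic deficit was scored in Swiss mice (18-22 g) by rotarod ataxia test after i.p. dosing in DMSO (phase I: 30, 100, 300 mg/kg, assessed at 30 min and 4 h). For TD50, groups of 10 mice received a range of doses giving at least three points within 10-90% minimal neurotoxicity, calculated by trimmed Spearman-Karber with 95% confidence intervals.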

For series [5], the species on record is Mus musculus. Briefly: Protective index, ratio of TD50 for Swiss mouse to ED50 for Swiss mouse by maximal electroshock-induced seizures test. It is filed as functional.
For series [6], the system named is Mus musculus. Briefly: Anticonvulsant activity in Swiss mouse assessed as protection against maximal electroshock-induced seizures at 30 mg/kg, ip administered 30 mins before electroshock challenge measured after 30 mins. The format is functional, organism-based. On the set-up: dose 30 mg/kg. The method, boiled down: as §1
The subject of series [7] is Mus musculus. Briefly: Anticonvulsant activity in Swiss mouse assessed as protection against subcutaneous pentylenetetrazol-induced seizures at 30 mg/kg, ip after 30 mins. The format is functional, organism-based. On the set-up: dose 30 mg/kg. Summed up: as §2
Series [8] deals with Mus musculus. Briefly: Anticonvulsant activity in Swiss mouse assessed as protection against subcutaneous pentylenetetrazol-induced seizures at 300 mg/kg, ip after 30 mins. It is filed as functional, organism-based. On the set-up: dose 300 mg/kg. The method, boiled down:
as §2

The test system of series [9] is Mus musculus. Briefly: Anticonvulsant activity in ip dosed Swiss mouse assessed as protection against maximal electroshock-induced seizures after 30 mins. The format is functional. The note with it: 0.5 h. The method, boiled down: as §3
Series [10] has as its system Mus musculus. Briefly: Protective index, ratio of TD50 for Swiss mouse to ED50 for Swiss mouse by subcutaneous pentylenetetrazol-induced seizure test. The format is functional.
Series [11] concerns Mus musculus. Description: Anticonvulsant activity in Swiss mouse assessed as protection against maximal induced seizures at 300 mg/kg, ip administered 30 mins before electroshock challenge measured after 30 mins. It is filed as functional, organism-based. Also on record: dose 300 mg/kg. Summed up: as §1

The source made the active and inactive calls. The rule behind the calls is not given here.

`O=c1[nH]nc2n1-c1ccc(OCc3ccccc3Cl)cc1CCC2`: in [1], the outcome was Active. For the same compound, the outcome in [2] was inactive. Also, in series [3], the ED50 was 32.9 mg/kg. Moreover, the TD50 at 4 h in series [4] was over 931 mg/kg. Besides, in [5], the PI was over 28.3.

On to `O=c1[nH]nc2n1-c1ccc(OCc3cccc(Cl)c3)cc1CCC2`, for which the 50% effective dose (ED50) in series [3] came to 26.4 mg/kg. This compound also came in with a TD50 at 4 h in [4] of over 931 mg/kg. The PI in series [5] was over 35.3.

Turning to `O=c1[nH]nc2n1-c1ccc(OCc3cccc(F)c3)cc1CCC2`, the outcome in series [6] was Active. In addition, the result in series [7] and in series [2] was inactive. In addition, in series [3], the ED50 stood at 17.6 mg/kg. The same compound registered a TD50 at 4 h in series [4] of over 931 mg/kg. Moreover, the PI in series [5] is reported as over 52.9.

On to `O=c1[nH]nc2n1-c1ccc(OCc3ccccc3F)cc1CCC2`, for which the outcome in series [6] was Active. In addition, the result in series [7] and in series [8] was inactive. Besides, in series [3], the ED50 is 18.4 mg/kg. Further, the TD50 at 4 h in series [4] was over 931 mg/kg. For the same compound, the PI in series [5] is on record as over 50.6.

For the compound `Cc1ccc(COc2ccc3c(c2)CCCc2n[nH]c(=O)n2-3)cc1`, the outcome in series [7] and in series [2] was inactive. Further, in series [3], the ED50 is 50 mg/kg. This compound came in with a TD50 at 4 h in series [4] of over 931 mg/kg. Further, in series [5], the PI is given as over 18.6.

Take `O=c1[nH]nc2n1-c1ccc(OCc3ccc(F)cc3)cc1CCC2`: the result in series [7] was inactive. In addition, in series [3], the ED50 was found to be 22.8 mg/kg. This compound also yielded a TD50 at 4 h in series [4] of over 931 mg/kg. Besides, the PI in [5] was over 40.8.

In the case of `CCCCCCCCOc1ccc2c(c1)CCCc1n[nH]c(=O)n1-2`, the result in [2] was Active. Besides, the ED50 in series [3] and in [9] was 20.7 mg/kg each time. This compound also showed a TD50 at 4 h in [4] of over 1120 mg/kg. For the same compound, the results for the PI in [5] and in [10] were over 54 and over 22.2, respectively.

For `CCCOc1ccc2c(c1)CCCc1n[nH]c(=O)n1-2`, in [7], the outcome was inactive. The 50% effective dose (ED50) in series [3] was determined as 75.5 mg/kg. Besides, the TD50 at 4 h in [4] is over 931 mg/kg. Further, the PI in series [5] is on record as over 12.3.

`NC(=O)N1c2ccccc2C=Cc2ccccc21` [CARBAMAZEPINE]: the 50% effective dose (ED50) in series [3] and in series [9] was 9.2 mg/kg in each case. The compound further returned a TD50 at 4 h in series [4] of 74.4 mg/kg. In series [10], the PI is reported as under 0.74.

For the compound `O=c1[nH]nc2n1-c1ccc(OCc3ccc(Cl)cc3)cc1CCC2`, in [1], the outcome was Active. In addition, the outcome in series [8] was inactive. The ED50 in series [3] came out at 40.1 mg/kg. Moreover, in series [4], the TD50 at 4 h was over 931 mg/kg. Also, the PI in [5] is reported as over 23.2.

Take `CCCCCCCOc1ccc2c(c1)CCCc1n[nH]c(=O)n1-2`: the result in [6] and in series [2] was Active. Besides, the median effective dose (ED50) in series [3] and in series [9] was 17.6 mg/kg throughout. This compound came in with a TD50 at 4 h in series [4] of over 1120 mg/kg. The PI in series [5] is over 63.4; in series [10], over 25.9.

As for `CCCCCCOc1ccc2c(c1)CCCc1n[nH]c(=O)n1-2`, the result in series [6] and in series [2] was Active. Moreover, the ED50 in [3] and in series [9] was 17.9 mg/kg each time. In series [4], the TD50 at 4 h is over 1120 mg/kg. In addition, the PI in series [5] is over 62.4; in series [10] it was over 24.

`O=c1[nH]nc2n1-c1ccc(OCc3ccc(Br)cc3)cc1CCC2`: the outcome in series [1] was Active. Moreover, the 50% effective dose (ED50) in series [3] came to 55.8 mg/kg. The same compound had a TD50 at 4 h in series [4] of over 931 mg/kg. In addition, the PI in series [5] was over 16.7.

Regarding `O=c1[nH]nc2n1-c1ccc(OCc3ccccc3)cc1CCC2`, the result in series [1] was Active. In addition, the median effective dose (ED50) in series [3] is 30.5 mg/kg. This compound came in with a TD50 at 4 h in series [4] of over 931 mg/kg. For the same compound, the PI in series [5] is reported as over 30.5.

In the case of `COc1ccc2c(c1)CCCc1n[nH]c(=O)n1-2`, in [11], the outcome was Active. Also, the result in series [7], in [2] and in series [8] was inactive.

Consider `CCCCOc1ccc2c(c1)CCCc1n[nH]c(=O)n1-2`, for which the result in series [1] and in series [2] was Active. In addition, the ED50 in [3] and in series [9] was 37.3 mg/kg in each case. The compound further registered a TD50 at 4 h in series [4] of over 1120 mg/kg. In addition, the PI is listed as over 29.9 in series [5] and over 17 in [10].

On to `CCCCCOc1ccc2c(c1)CCCc1n[nH]c(=O)n1-2`, for which the result in series [6] and in series [2] was Active. The ED50 in [3] and in [9] was 24.6 mg/kg in each case. The compound further had a TD50 at 4 h in series [4] of over 1120 mg/kg. Moreover, the PI in [5] was over 45.4; in series [10], over 29.4.
